Measured values reported in ChEMBL document CHEMBL4513216, “Probing the Open Global Health Chemical Diversity Library for Multistage-Active Starting Points for Next-Generation Antimalarials” (ACS Infect Dis, 2020).

Experiment: Toxicity liver stage against HepG2, at 10uM
Format: cell-based
Set-up: test concentration 10 uM, cell line HepG2-A16-CD81EGFP
Conditions: human, HepG2-A16-CD81EGFP cells; read-out: INHIBITION
In short: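 Uninfected HepG2-A16-CD81EGFP cells, 3 × 10^3 per well, 1536-well, plated on prespotted compound at 10 μM final, parasite-free screening media added to match infected plates; puromycin 10 μM positive, DMSO 0.5% negative; run in parallel with 48 h PbLuc assay at 37 °C, 5% CO2; viability by CellTiter-Glo luminescence, normalized to controls.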
Molecule `CCS(=O)(=O)N1CC[C@@H]2[C@H](CC1)N(CC(C)C)CCS2(=O)=O` has a cytotoxicity at 10 µM of 8.4%. `COc1ccccc1CCC(=O)N1CCCC(OCc2cccnc2)C1` (configuration not stated) gave a cytotoxicity at 10 µM of 2.98%. In the case of `O=C(CCS(=O)(=O)c1ccccc1)N1CCCC(n2cccn2)C1` (configuration not stated), the cytotoxicity at 10 µM is reported as -14.7%. For `NCc1cnn(-c2ccccc2C(=O)NCCc2ccccn2)c1`, the cytotoxicity at 10 µM was -19.5%. With `Oc1ccccc1-c1n[nH]c(C2CC2)n1` the cytotoxicity at 10 µM was 5.84%. In the case of `Cn1c(C2CC2)nc2c1CCN(CC(=O)Nc1ccncc1)C2`, the cytotoxicity at 10 µM is reported as -11.8%. In the case of `O=C(CNc1cccc(CC(F)(F)F)c1)NCc1ccco1`, the cytotoxicity at 10 µM is reported as -46.3%. `COc1cccn(Cc2nnc(-c3cccnc3)o2)c1=O` gave a cytotoxicity at 10 µM of 7.99%. With `CN(Cc1cccs1)C(=O)CN1CCCC(Cn2cncn2)C1` (configuration not stated) the cytotoxicity at 10 µM was -3.95%. Work on `Cc1cc(-c2cnc(N3CCN(C)CC3)nc2-c2ccc(C)s2)on1` yielded a cytotoxicity at 10 µM of -3.68%. Molecule `COc1ccnc(N(C)Cc2csc(C)n2)n1` has a cytotoxicity at 10 µM of -2.62%. For `Fc1cc(CCNc2ccc3nccn3n2)c2c(c1)COCO2`, the cytotoxicity at 10 µM was 17.2%. For `CC(C)CN1CCN(C)C(CCO)C1` (configuration not stated), the cytotoxicity at 10 µM was 1.84%. With `CC1CCCCN1C(=O)Cn1cnc(C#N)n1` (configuration not stated) the cytotoxicity at 10 µM was -18.8%. With `CCNC(=O)C(C)NC(=O)Nc1ccccc1SCC` (configuration not stated) the cytotoxicity at 10 µM was -7.4%. `CC(=O)NCCNC(=O)c1sccc1Br` showed a cytotoxicity at 10 µM of 4.2%. `Cc1c(C(=O)N[C@@H]2CC[C@@H](N3CCCC3)[C@@H]2O)[nH]c2ccc(F)cc12` showed a cytotoxicity at 10 µM of -1.85%. `Cc1cc(N2Cc3cnn(CCO)c3C2)nc(-c2ccccc2)n1` showed a cytotoxicity at 10 µM of -156%. `CCCS(=O)(=O)NC(C)C(=O)NCc1ccc(N2CCCC2)nc1` (configuration not stated) showed a cytotoxicity at 10 µM of -11.8%. `O=C(CCc1ccco1)Nc1ccc(Br)cn1` showed a cytotoxicity at 10 µM of 81.2%. `Cn1cnc2c1CCN(Cc1csc(-c3ccccc3)n1)C2` gave a cytotoxicity at 10 µM of -1.04%. `Cc1ccnc(CC(C)N(C)Cc2ccc3c(c2)OCCO3)c1` (configuration not stated) showed a cytotoxicity at 10 µM of -4.24%. `N#CC1(C(=O)N2C[C@H](Nc3ccnc(N)n3)[C@@H](C3CC3)C2)CCOCC1` showed a cytotoxicity at 10 µM of -1.2%. In the case of `O=C([C@H]1COC[C@H]2CN(C3CCOCC3)C[C@H]21)N1CCCO1`, the cytotoxicity at 10 µM is reported as -4.68%. `OCCC1CN(c2ncnc3[nH]cnc23)CCN1Cc1ccccc1` (configuration not stated) gave a cytotoxicity at 10 µM of 11.9%. `O=C(NCCNc1ncccn1)c1scnc1Cl` gave a cytotoxicity at 10 µM of -3.11%. With `Cc1nn(C)cc1-c1cc(C(F)(F)F)c2c(C)nn(CC(=O)O)c2n1` the cytotoxicity at 10 µM was -4.79%. With `CNC(=O)[C@H]1C[C@@H]2CCN(Cc3ccc4c(c3)OCO4)C[C@@H]2O1` the cytotoxicity at 10 µM was 5.79%. Molecule `COc1nccc(N2CC[C@H](CO)[C@@H](O)C2)c1C#N` has a cytotoxicity at 10 µM of -141%. With `Cn1cc(CN2CCC(F)(F)C3(CCN(c4cccnc4)C3)C2)cn1` (configuration not stated) the cytotoxicity at 10 µM was 3.89%. In the case of `Cc1cc(F)ccc1NC(=O)NCC(C)N1CCOCC1` (configuration not stated), the cytotoxicity at 10 µM is reported as -4.1%. `CCc1ccc(CN2CCNC(C(=O)N3CCN(C)CC3)C2)o1` (configuration not stated) gave a cytotoxicity at 10 µM of -0.891%. `COc1ccc(CN(C)C(=O)CSc2nnc(N)s2)c(OC)c1OC` gave a cytotoxicity at 10 µM of 7.59%. `O=C1CCCN1Cc1nnc2n1CCN(Cc1ccccn1)CC2` gave a cytotoxicity at 10 µM of -9.87%. `CCS(=O)(=O)NCCNCc1ccc(Cl)c2cccnc12` showed a cytotoxicity at 10 µM of -0.969%. `Cc1ccccc1OCCN1CCN(Cc2cnn(CCO)c2)CC1` gave a cytotoxicity at 10 µM of -17.9%. Work on `CC(NCCCc1cnn(C)c1)c1ccc(Br)s1` (configuration not stated) yielded a cytotoxicity at 10 µM of 9.59%. `CCc1nc(CS(=O)(=O)Cc2noc(C3CC3)n2)cs1` showed a cytotoxicity at 10 µM of -7.38%. Molecule `CCc1nc(CN2CCCN(C(=O)C(C)n3cncn3)CC2)cs1` (configuration not stated) has a cytotoxicity at 10 µM of -7.26%. In the case of `O=C(O)[C@@H]1CN(C(=O)CSCCN2CCCC2)C[C@H]1c1ccccc1`, the cytotoxicity at 10 µM is reported as -12.1%. Molecule `CSCc1cc(F)ccc1CNCc1cccnc1` has a cytotoxicity at 10 µM of -9.84%. `Cc1cccc(CNC(=O)Nc2ccc3c(c2)CCCC(=O)N3)c1` showed a cytotoxicity at 10 µM of 2.33%. With `CCCn1cc(-c2cc(-c3cc(CC)n[nH]3)c(C#N)c(N)n2)c(C)n1` the cytotoxicity at 10 µM was -6.7%. For `CS(=O)(=O)N[C@@H]1CCO[C@]2(CCN(C(=O)c3cnccn3)C2)C1`, the cytotoxicity at 10 µM was 1.98%. For `Cn1c(CO)nnc1SCc1c(F)cccc1Br`, the cytotoxicity at 10 µM was -41.2%. `COCC(C)(NC(=O)c1cc(Cl)c(-n2cccc2)cc1OC)C(N)=O` (configuration not stated) gave a cytotoxicity at 10 µM of -4.15%. Molecule `O=C(CSc1ccncc1)N1C[C@@H]2CC[C@H]1CN(Cc1cccnc1)C2` has a cytotoxicity at 10 µM of 4.66%. `Cc1noc(C2(C)CCCN(C(=O)c3cnn(C)c3)C2)n1` (configuration not stated) gave a cytotoxicity at 10 µM of -17.3%. In the case of `Cn1cccc1C1CCCN1C(=O)NCCCn1cccn1` (configuration not stated), the cytotoxicity at 10 µM is reported as 19.2%. Work on `Cn1cc(C2=NOC(C(=O)NC3(c4ccccc4F)CCCC3)C2)cn1` (configuration not stated) yielded a cytotoxicity at 10 µM of -0.269%. In the case of `Cc1ccc(Cl)cc1C(=O)N1CCC2(CC1)c1ccccc1[C@@H](N)[C@@H]2O`, the cytotoxicity at 10 µM is reported as -13.8%. `Clc1cccc(Cl)c1CN(CCCN1CCOCC1)Cc1cccnc1` showed a cytotoxicity at 10 µM of -0.52%. `CC(C)N(C)[C@@H]1CCN(Cc2ccco2)[C@H]1Cc1ccccc1` gave a cytotoxicity at 10 µM of -7.92%. Work on `CS(=O)(=O)N1CCC(C(=O)N2CCC(Cn3cccn3)CC2)CC1` yielded a cytotoxicity at 10 µM of -10.2%. In the case of `CS(=O)(=O)N1CCC2(CC1)CC(CC(=O)N1CCCC1)c1ccccc12` (configuration not stated), the cytotoxicity at 10 µM is reported as -0.748%. With `O=C(CCN1CCC(c2cc3ccccc3[nH]2)CC1)N1CCOCC1` the cytotoxicity at 10 µM was -3.81%. In the case of `NC(=O)C(Nc1cccc(CO)c1)c1ccc(Br)cc1` (configuration not stated), the cytotoxicity at 10 µM is reported as 9.17%. Molecule `Cc1cnc(NCC(C)(C)N2CCOCC2)nc1` has a cytotoxicity at 10 µM of 5.68%. For `COc1ccc(Cl)cc1NCc1nc2[nH]c(C)c(C)c(=O)n2n1`, the cytotoxicity at 10 µM was 0.308%. `Cn1c(C2CC2)nc2cc(NC(=O)C3CCOC3)ccc21` (configuration not stated) gave a cytotoxicity at 10 µM of 3.09%. `O=C(CC1CNCCO1)N1CCC(c2cc(N3CCCC3)ncn2)CC1` (configuration not stated) showed a cytotoxicity at 10 µM of 5.81%. `N#Cc1c(CN2CCCC2Cn2cccn2)cn2ccccc12` (configuration not stated) showed a cytotoxicity at 10 µM of -4.67%. `Cc1cc(-c2c[nH]nc2C2CCCCN2C(=O)c2ccccc2)on1` (configuration not stated) showed a cytotoxicity at 10 µM of 7.9%. With `O=C(c1ccoc1)N1CCN(Cc2ccccc2F)CC1` the cytotoxicity at 10 µM was -13.2%. `Clc1ccc(-n2cnnc2CCCN2CCOCC2)cc1` showed a cytotoxicity at 10 µM of 5.52%. Molecule `CC(C)(C)C(=O)NCCC(=O)N1CCC(Nc2cccnn2)CC1` has a cytotoxicity at 10 µM of -4.11%. Molecule `O=C(Nc1nncs1)NC1CCN(Cc2ccccc2)C1` (configuration not stated) has a cytotoxicity at 10 µM of -0.397%. For `Nc1cc2c(nn1)CCN(C(=O)CC1CCCC1)C2`, the cytotoxicity at 10 µM was -6.31%. Molecule `COCCN1C(=O)CCC12CCCN(Cc1nccs1)CC2` (configuration not stated) has a cytotoxicity at 10 µM of -85.1%. Molecule `CC(C)N(C)C(=O)C1=NOC2(CCN(C(=O)c3ccnnc3)C2)C1` (configuration not stated) has a cytotoxicity at 10 µM of -119%. `CCc1nc(C(=O)N2CCN(C(=O)CCc3ccccc3)CC2)c[nH]1` showed a cytotoxicity at 10 µM of 5.92%. `O=C1OCC(CO)N1Cc1cccc(Cl)c1F` (configuration not stated) gave a cytotoxicity at 10 µM of 0.739%. `CC(C)N1CCOC(CC(=O)N2CCCN(Cc3cccs3)CC2)C1` (configuration not stated) showed a cytotoxicity at 10 µM of -12.2%. For `CCS(=O)(=O)N1C[C@@H](c2cc(O)nc(C)n2)[C@H](c2ccccc2F)C1`, the cytotoxicity at 10 µM was 7.17%. In the case of `O=C(CC1CCc2ccccc21)NC1(C(=O)O)CCOCC1` (configuration not stated), the cytotoxicity at 10 µM is reported as -2.13%. `O=C(c1cncc(NCC2COc3ccccc3C2)n1)N1CCOCC1` (configuration not stated) showed a cytotoxicity at 10 µM of -3.37%. `CSc1ccsc1C(=O)N1CCN(CC(C)(C)O)CC1` showed a cytotoxicity at 10 µM of -3.22%. With `O=C(Cc1ccccc1)N1CCN(Cc2noc(C3CC3)n2)CC1` the cytotoxicity at 10 µM was 1.15%. `Cc1cccc(CN2CC3(CCN(Cc4ccoc4)CC3)OCC2=O)n1` gave a cytotoxicity at 10 µM of -3.18%. Work on `COc1cccc(-c2cnc(CNC(C)(C)c3nc(C)cs3)o2)c1` yielded a cytotoxicity at 10 µM of 11.4%. Work on `COc1ccccc1CC(=O)NS(=O)(=O)c1cncc(Br)c1` yielded a cytotoxicity at 10 µM of -12.7%. Molecule `Cc1cc(C)n(C2CCCN(C(=O)Cn3ccc(=O)n(C)c3=O)C2)n1` (configuration not stated) has a cytotoxicity at 10 µM of 0.437%.
